≈ marks a conversion by molar mass, not a printed value.
What was measured:
[1] = test system: Mycobacterium tuberculosis; assay: Antimycobacterial against Mycobacterium tuberculosis H37Rv by agar dilution method; format: functional
Outline: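 MIC read by agar dilution against M. tuberculosis H37Rv, run in triplicate.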

[2] = test system: Mycolicibacterium smegmatis; assay: Antimycobacterial against Mycobacterium smegmatis MC2 by agar dilution method; format: functional
Outline: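 MIC read by agar dilution, run in triplicate against M. smegmatis MC², screened in parallel with M. tuberculosis and an MDR-TB clinical isolate.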

COc1ccc([C@H]2[C@H](c3ccccc3)N[C@@]3(C(=O)Nc4ccccc43)[C@@]23CN(C)CCC3=O)cc1
MIC [1]: 26.7 µM (≈ 12.5 µg/mL)
MIC [2]: 53.5 µM (≈ 25 µg/mL)

Cc1ccc([C@H]2[C@@H]3CCCN3[C@@]3(C(=O)Nc4ccccc43)[C@@]23CN(C)CCC3=O)cc1
MIC [1]: 7.53 µM (≈ 3.13 µg/mL)
MIC [2]: 15 µM (≈ 6.25 µg/mL)

COc1ccc([C@H]2[C@@H]3CCCN3[C@@]3(C(=O)Nc4ccccc43)[C@@]23CN(C)CCC3=O)cc1
MIC [1]: 14.5 µM (≈ 6.25 µg/mL)
MIC [2]: 57.9 µM (≈ 25 µg/mL)

COc1ccc([C@H]2CN(C)[C@@]3(C(=O)Nc4ccccc43)[C@@]23CN(C)CCC3=O)cc1
MIC [1]: 30.8 µM (≈ 12.5 µg/mL)
MIC [2]: 61.6 µM (≈ 25 µg/mL)

CN1CCC(=O)[C@]2(C1)[C@@H](c1cccc(F)c1)[C@H](c1ccccc1)N[C@@]21C(=O)Nc2ccccc21
MIC [1]: 6.87 µM (≈ 3.13 µg/mL)
MIC [2]: 54.9 µM (≈ 25 µg/mL)

Cc1ccc([C@H]2CN(C)[C@@]3(C(=O)Nc4ccccc43)[C@@]23CN(C)CCC3=O)cc1
MIC [1]: 16.1 µM (≈ 6.25 µg/mL)
MIC [2]: 32.1 µM (≈ 12.5 µg/mL)

CN1CCC(=O)[C@]2(C1)[C@@H](c1ccc(Cl)cc1Cl)[C@H](c1ccccc1)N[C@@]21C(=O)Nc2ccccc21
MIC [1]: 12.3 µM (≈ 6.25 µg/mL)
MIC [2]: 98.7 µM (≈ 50 µg/mL)

CN1CCC(=O)[C@]2(C1)[C@@H](c1ccccc1Cl)CN(C)[C@@]21C(=O)Nc2ccccc21
MIC [1]: 7.64 µM (≈ 3.13 µg/mL)
MIC [2]: 30.5 µM (≈ 12.5 µg/mL)

CN1CCC(=O)[C@]2(C1)[C@@H](c1ccc(Cl)cc1Cl)[C@@H]1CCCN1[C@@]21C(=O)Nc2ccccc21
MIC [1]: 3.32 µM (≈ 1.56 µg/mL)
MIC [2]: 53.1 µM (≈ 25 µg/mL)

CN1CCC(=O)[C@]2(C1)[C@@H](c1cccc(F)c1)CN(C)[C@@]21C(=O)Nc2ccccc21
MIC [1]: 7.95 µM (≈ 3.13 µg/mL)
MIC [2]: 63.5 µM (≈ 25 µg/mL)

CN1CCC(=O)[C@]2(C1)[C@@H](c1ccc(Cl)cc1Cl)CN(C)[C@@]21C(=O)Nc2ccccc21
MIC [1]: 1.76 µM (≈ 0.782 µg/mL)
MIC [2]: 56.3 µM (≈ 25 µg/mL)

Cc1ccc([C@H]2[C@H](c3ccccc3)N[C@@]3(C(=O)Nc4ccccc43)[C@@]23CN(C)CCC3=O)cc1
MIC [1]: 27.7 µM (≈ 12.5 µg/mL)
MIC [2]: 111 µM (≈ 50 µg/mL)

CN1CCC(=O)[C@]2(C1)[C@@H](c1ccccc1Cl)[C@@H]1CCCN1[C@@]21C(=O)Nc2ccccc21
MIC [1]: 3.58 µM (≈ 1.56 µg/mL)
MIC [2]: 28.7 µM (≈ 12.5 µg/mL)

CN1CCC(=O)[C@]2(C1)[C@@H](c1cccc(F)c1)[C@@H]1CCCN1[C@@]21C(=O)Nc2ccccc21
MIC [1]: 7.46 µM (≈ 3.13 µg/mL)
MIC [2]: 29.8 µM (≈ 12.5 µg/mL)

CN1CCC(=O)[C@]2(C1)[C@@H](c1ccccc1Cl)[C@H](c1ccccc1)N[C@@]21C(=O)Nc2ccccc21
MIC [1]: 13.2 µM (≈ 6.25 µg/mL)
MIC [2]: 53 µM (≈ 25 µg/mL)

CC[C@@H](CO)NCCN[C@@H](CC)CO [ETHAMBUTOL]
MIC [1]: 7.64 µM (≈ 1.56 µg/mL)
MIC [2]: 122 µM (≈ 25 µg/mL)

NNC(=O)c1ccncc1 [ISONIAZID]
MIC [1]: 0.39 µM (≈ 0.0535 µg/mL)
MIC [2]: 45.6 µM (≈ 6.25 µg/mL)

NC(=O)c1cnccn1 [PYRAZINAMIDE]
MIC [1]: 50.8 µM (≈ 6.25 µg/mL)
MIC [2]: 406 µM (≈ 50 µg/mL)
